Only some compounds are listed: those with a hit (about 1.8% of all), similar ones and a draw of the others.
M4 ag: agonists of human muscarinic M4 receptor (CHRM4) | CHO-K1 hM4/Gqi5, Fluo-8 calcium fluorescence; vehicle 0%, full acetylcholine response 100% | 360,000 compounds, 0.14% hits | P08173 | activation, % at 3 µM;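 active = activation above the run mean over all test wells plus 3 SD, cut at about 32% in these data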;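 also: peak over basal fluorescence ratio per well then scaled between controls; 0% = DMSO wells and 100% = acetylcholine at EC100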
CHRM4 PAM: CHRM4 positive allosteric modulation | P08173 | activation, % at 3 µM | CHO-K1 hM4/Gqi5, Fluo-8 calcium fluorescence, ACh EC20; 0% = ACh EC20, 100% = maximal ACh | 360,000 compounds, 0.4% hits;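 active = activation above its plate's cutoff, the mean activation of sample wells plus 3 SD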
M5 PAM: positive allosteric modulators of human muscarinic M5 receptor; CHO-K1 hM5, Fluo-8 calcium, ACh EC20 PAM; 0% = ACh EC20, 100% = ACh EC100; P08912; AID 624038; activation, % at 3 µM; 360,000 compounds, 0.3% hits;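 active = activation above the run cutoff, the mean activation of all test compounds plus 3 SD, cut at about 18% in these data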
Target sequence (P08912 whole entry, looked up): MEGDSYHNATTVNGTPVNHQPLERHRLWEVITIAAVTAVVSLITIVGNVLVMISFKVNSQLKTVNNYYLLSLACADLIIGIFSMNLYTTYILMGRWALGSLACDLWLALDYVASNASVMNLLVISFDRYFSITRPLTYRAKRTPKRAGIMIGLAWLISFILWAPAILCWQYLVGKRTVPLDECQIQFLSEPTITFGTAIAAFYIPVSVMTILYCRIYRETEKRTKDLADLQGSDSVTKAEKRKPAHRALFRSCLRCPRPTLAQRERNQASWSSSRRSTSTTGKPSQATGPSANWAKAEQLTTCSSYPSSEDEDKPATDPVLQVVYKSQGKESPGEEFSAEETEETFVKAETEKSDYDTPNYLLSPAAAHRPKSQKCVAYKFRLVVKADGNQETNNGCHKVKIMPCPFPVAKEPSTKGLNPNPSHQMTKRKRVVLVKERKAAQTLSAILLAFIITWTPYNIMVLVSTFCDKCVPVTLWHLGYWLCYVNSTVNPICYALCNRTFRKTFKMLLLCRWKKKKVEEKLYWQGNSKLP
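Replicates: One well per compound, no replicates | System: Human M5 receptor in CHO-K1 cells | Benchmarks: Low control EC20 acetylcholine (0%), high control EC100 acetylcholine (100%) | Probe or stimulus: Acetylcholine, EC20 level | Times: Fluo-8 loading 80 min at 37 °C plus 30 min room temperature | Signal: Intracellular calcium via Fluo-8 fluorescence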
M4 antag: CHRM4 antagonism in calcium assay; 360,000 compounds, 0.73% hits; CHO-hM4 cells, ACh EC80, Fluo-8 calcium fluorescence; inhibition, % at 3 µM; P08173; AID 624125;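 active = inhibition above its plate's cutoff, the mean inhibition of sample wells plus 3 SD, cut at about 27% in these data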;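 also: 0% = acetylcholine EC80 with DMSO and 100% = DMSO without agonist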
CHRM5 antagonist: antagonists of human muscarinic M5 receptor (CHRM5). P08912. CHO-hM5 cells, Fluo-8 calcium fluorescence, ACh EC80. inhibition, % at 3 µM. 360,000 compounds, 0.59% hits. AID 624040;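 active = inhibition above a per-plate cutoff, the mean of that plate's test compounds plus 3 SD, cut at about 27% in these data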;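 also: 0% = acetylcholine EC80 with DMSO and 100% = DMSO without agonist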
CHRM5 agonist: CHRM5 agonism in calcium assay; 360,000 compounds, 0.19% hits; activation, % at 3 µM; CHO-K1 hM5 cells, Fluo-8 calcium fluorescence; 0% DMSO wells, 100% maximal acetylcholine response;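 active = activation above the run's mean over test compounds plus 3 SD, cut at about 23% in these data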;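 also: signal is peak over basal fluorescence ratio across the kinetic read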
Starred values were filed as active, the others as inactive.

SMILES | M4 ag | CHRM4 PAM | M5 PAM | M4 antag | CHRM5 antagonist | CHRM5 agonist
C[C@@H]1CN([C@H](C)CO)S(=O)(=O)c2ccc(C#Cc3ccccc3F)cc2O[C@H]1CN(C)C(=O)c1ccc2c(c1)OCO2 | 16.1 | -9.2 | -10.7 | 17.6 | 6.6 | 4.6
Cc1ccccc1S(=O)(=O)NC(=O)C1(C)CCN1C(=O)Cc1ccccc1Cl (stereo not given) | 0.1 | 6.5 | -6.2 | -18.0 | 0.7 | -1.1
CO/N=C/c1ccc(N2CCN(C(=O)c3cccc(C(F)(F)F)c3)CC2)c([N+](=O)[O-])c1 | 16.6 | 12.5 | -12.4 | 28.3* | 5.8 | 4.0
COc1cccc(NC(=O)CN(C)C(=O)CSc2ncnc3sc(C)c(C)c23)c1 | 0.5 | -1.9 | -11.0 | -16.6 | 4.1 | -4.1
Cc1cccc(N2CCN(C(=O)c3ccc(NS(=O)(=O)c4c(C)noc4C)cc3)CC2)c1C | 6.5 | -2.2 | -9.6 | -6.4 | 6.6 | -6.4
COc1ccc(OC)c(NC(=O)NNC(=O)COc2ccc([N+](=O)[O-])cc2)c1 | 0.9 | -0.1 | -7.5 | 2.9 | 9.3 | -4.3
NC(=O)C(c1ccccc1)C1CCCCC1 (stereo not given) | 1.9 | 3.2 | -0.2 | -1.3 | -3.4 | -0.2
O=[N+]([O-])c1ccc(N2CCOCC2)cc1O | 0.9 | -5.3 | 13.2 | 1.4 | -3.7 | 3.7
CC(=O)Nc1ccc(OCCCN2CCC(C(O)(c3ccccc3)c3ccccc3)CC2)cc1 | 5.5 | -13.9 | -23.2 | 86.4* | 64.3* | -6.8
C[C@H](CO)N1C[C@H](C)[C@@H](CN(C)C(=O)Nc2ccccc2)Oc2c(NC(=O)Nc3ccc4c(c3)OCO4)cccc2C1=O | 5.7 | 4.4 | -13.2 | -7.6 | 9.2 | 0.5
Cc1cc(C(C)(C)C)cc(C)c1C[n+]1ccc2ccccc2c1 | 0.5 | -13.5 | -4.8 | 29.3* | 11.9 | -7.7
CCn1c(=O)n(CC)c2cc(NC(=O)c3ccccc3Cl)ccc21 | 0.5 | -2.6 | 20.3* | 5.6 | -21.0 | 8.9
Cc1sc2nc(CN(Cc3cccs3)C(=O)NC3CCCCC3)[nH]c(=O)c2c1C | 0.9 | -0.4 | 28.7* | -14.7 | -2.8 | -1.3
COc1cc(C(=O)COC(=O)c2cc([N+](=O)[O-])ccc2N2CCOCC2)ccc1OC(F)F | 2.2 | -4.0 | -9.0 | 28.2* | 7.3 | -5.6
NC(=O)CCC(C(=O)O)N1C(=O)C2C3CCC(C3)C2C1=O (stereo not given) | 0.4 | 3.2 | 5.0 | -8.1 | -2.3 | 0.0
Cc1ccc(C(C)C)c(OCCn2ccnc2C)c1 | 5.2 | -17.5 | -17.5 | 51.5* | 57.4* | -7.5
CCOCCc1nnc(NC(=O)c2cc(OC)c(OC)cc2[N+](=O)[O-])s1 | 0.8 | 1.2 | 0.9 | 2.8 | 7.2 | 2.9
Cc1cccc(N2N=C(C(=O)N3Cc4ccccc4CC3C(N)=O)CCC2=O)c1 (stereo not given) | 0.8 | 0.9 | 6.8 | -2.4 | -5.3 | 2.2
CCCCCC(=O)Nc1cc(S(=O)(=O)N2CCCCC2)ccc1N1CCOCC1 | -0.3 | 1.0 | 5.1 | -6.8 | 8.0 | -3.9
COc1cccc(CC(=O)Nc2ccccc2N2CCCC2)c1 | 0.3 | -2.3 | 6.0 | 5.2 | -9.7 | -4.5
O=C1CC(=O)N(CCNc2ncc(C(F)(F)F)cc2Cl)C(=O)N1 | 0.2 | 4.2 | -7.7 | 1.8 | 2.4 | 3.2
Cc1ccc2c(c1)C(=O)N1[C@H]3c4cc(Cl)ccc4OC[C@@H]3[C@H](c3ccccc3)[C@]1(C)C(=O)N2 | 0.3 | -5.0 | -3.3 | 3.6 | -5.9 | 3.6
CCC(C)n1c(NC(=O)c2ccccc2)c(C#N)c2nc3ccccc3nc21 (stereo not given) | 2.2 | 5.6 | 18.5* | -5.5 | -5.3 | 17.2
O=C(CCNC(=O)c1ccco1)Nc1ccccc1 | 1.7 | 15.7* | 1.9 | -11.7 | 8.8 | -1.0
CCSc1nc2cc(S(=O)(=O)N3CCOCC3)ccc2o1 | 1.0 | 0.0 | 5.2 | -0.2 | 6.3 | -2.4
SMILES | M4 ag | CHRM4 PAM | M5 PAM | M4 antag | CHRM5 antagonist | CHRM5 agonist
COc1ccccc1C(CC(=O)c1ccccc1)C(=O)c1ccccc1 (stereo not given) | 14.2 | -11.0 | -14.2 | 27.4* | 8.6 | 4.8
O=C(/C=C/c1ccc(Cl)cc1)NC(=S)Nc1ccc(NC(=O)c2ccco2)cc1 | 0.9 | 5.5 | -0.3 | 7.9 | 4.9 | -0.4
Fc1cccc(Cc2c(C3CCCCC3)nc3ccc(Br)cn23)c1 | -0.6 | -9.7 | -6.5 | 12.8 | 2.0 | -3.6
COc1ccc(Oc2nc3c(c(=O)n(C)c(=O)n3C)n2Cc2ccccc2)cc1 | -0.3 | 30.5* | 11.8 | 0.4 | -5.8 | -1.6
CCCN(C)C1CN(Cc2cn(Cc3cccc(Cl)c3)nn2)S(=O)(=O)C1 (stereo not given) | 0.6 | 1.4 | -4.8 | -8.6 | 2.1 | -1.2
Cc1cc2oc(C(=O)NCc3ccccc3)cc(=O)c2cc1C | 0.7 | -18.5 | -21.9 | 98.0* | 96.8* | -8.5
O=C(NCCN1CCN(Cc2ccccc2)CC1)c1ccc(CS(=O)(=O)c2c(Cl)cccc2Cl)o1 | 2.5 | -10.0 | -8.3 | 20.4 | 12.2 | -3.2
Oc1ccc2sc(-c3ccccc3O)c(-c3ccc(OCCN4CCCCC4)cc3)c2c1 | 61.4* | -13.1 | -8.4 | 43.2* | 18.0 | 6.7
O=[N+]([O-])c1ccc(/C=C/C2=NN(c3ccccc3)C(c3ccco3)C2)cc1 (stereo not given) | 14.5 | -9.0 | -12.6 | 16.2 | 42.2* | 43.5*
Cc1csc(SCC(=O)N(C)CC(=O)Nc2ccc(F)cc2)n1 | 0.0 | -4.4 | 3.3 | 4.0 | 7.1 | 0.8
Cn1ccc(C(=O)N/N=C/c2c[nH]c3ccccc23)n1 | 2.5 | -0.7 | 27.8* | -23.3 | -3.1 | 1.3
CCn1ncc(CN2CCCC(C(=O)c3cccc(OC(C)C)c3)C2)c1C (stereo not given) | 1.2 | -18.2 | -13.8 | 37.8* | 29.2* | -9.9
Cc1cnc(CNC(=O)c2ccc(OC3CCN(C(=O)C4CC4)CC3)cc2)cn1 | 3.5 | 17.9 | 23.2* | -2.3 | 0.1 | 16.9
COc1cccc2cc(C(=O)NCc3ccccn3)c(=O)oc12 | 1.6 | 22.4* | 0.5 | -0.8 | -2.0 | -1.6
COC(=O)C(NC(=O)C(CC(C)C)NC(=O)C1CCC(C)CC1)C(C)C (stereo not given) | 0.0 | -0.8 | 35.6* | 4.1 | 36.0* | 2.5
O=C(Nc1ccccc1)Nc1ccc2nnsc2c1 | 27.1 | -55.5 | -35.5 | 30.3* | 44.4* | 6.1
CC(=O)N1c2ccc(S(=O)(=O)N3CCC(C(=O)N4CCC(C)CC4)CC3)cc2CC1C (stereo not given) | 1.6 | -0.4 | -0.2 | -0.5 | 2.6 | -2.3
CS(=O)(=O)N1CCCC(c2nc(-c3ccc(S(=O)(=O)NCc4ccccc4)cc3)no2)C1 (stereo not given) | 26.0 | -27.8 | -16.2 | 33.4* | 28.7* | 11.5
Cc1ccc(C(=O)/C=C/c2cc(C#N)n(C)c2C)cc1 | -1.0 | 2.8 | -1.6 | 7.0 | 2.1 | -4.3

Source: PubChem (The Scripps Research Institute Molecular Screening Center)
